Calls of active or inactive are those of the source. The rule behind the calls is not given here.
Key:
[1] = system: Mus musculus; assay: Immunosuppressive effect in Kunming mouse implanted with mouse H22 cells assessed as spleen index at 50 mg/kg, ig once daily for 12 days measured at 24 hrs post last dose (reference value: 0.54 +/- 0.09%); type: ADME, organism-based; settings: in vivo, po
[2] = system: Mus musculus; assay: Decrease in serum bFGF level in Kunming mouse implanted with mouse H22 cells at 50 to 200 mg/kg, ig once daily for 12 days measured at 24 hrs post last dose by ELISA; type: functional, organism-based
Outline: (§1)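 Serum came from H22 sc tumor-bearing mice dosed intragastrically once daily for 12 days, collected 24 h after the last dose from the orbital plexus (3000g, 10 min, stored at –80 °C). IL-2, IL-6, TNF-α, IFN-γ, VEGF and bFGF were measured by commercial ELISA kits following the manufacturer's protocol.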

[3] = system: Mus musculus; assay: Immunosuppressive effect in Kunming mouse implanted with mouse H22 cells assessed as liver index at 50 mg/kg, ig once daily for 12 days measured at 24 hrs post last dose (reference value: 4.17 +/- 0.68%); type: ADME, organism-based; settings: in vivo, po
[4] = system: Mus musculus; assay: Immunosuppressive effect in Kunming mouse implanted with mouse H22 cells assessed as spleen index at 200 mg/kg, ig once daily for 12 days measured at 24 hrs post last dose (reference value: 0.54 +/- 0.09%); type: ADME, organism-based; settings: in vivo, po
[5] = system: Mus musculus; assay: Renal toxicity in Kunming mouse implanted with mouse H22 cells assessed as increase in serum CRE level at 50 to 200 mg/kg, ig once daily for 12 days measured at 24 hrs post last dose; type: organism-based; settings: in vivo, po
Outline: (§2)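 Mice bore sc H22 tumors and received intragastric doses once daily for 12 days (n = 10). Blood was drawn from the orbital venous plexus 24 h after the last dose. It was allowed to clot and centrifuged at 3000g for 10 min, and the serum was stored at –80 °C. AST, ALT, CRE, BUN and UA were measured with commercial kits.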

[6] = system: Mus musculus; assay: Immunostimulatory activity in Kunming mouse implanted with mouse H22 cells assessed as increase in serum IL-6 level at 50 mg/kg, ig once daily for 12 days measured at 24 hrs post last dose by ELISA; type: functional, organism-based; outline: as §1
[7] = system: Mus musculus; assay: Decrease in serum VEGF level in Kunming mouse implanted with mouse H22 cells at 50 to 200 mg/kg, ig once daily for 12 days measured at 24 hrs post last dose by ELISA; type: functional, organism-based; outline: as §1
[8] = system: Mus musculus; assay: Immunostimulatory activity in Kunming mouse implanted with mouse H22 cells assessed as increase in serum IFNgamma level at 200 mg/kg, ig once daily for 12 days measured at 24 hrs post last dose by ELISA; type: functional, organism-based; outline: as §1
[9] = system: Mus musculus; assay: Immunosuppressive effect in Kunming mouse implanted with mouse H22 cells assessed as liver index at 200 mg/kg, ig once daily for 12 days measured at 24 hrs post last dose (reference value: 4.17 +/- 0.68%); type: ADME, organism-based; settings: in vivo, po
[10] = system: Mus musculus; assay: Decrease in tumor hemorrhage in Kunming mouse implanted with mouse H22 cells at 50 to 200 mg/kg, ig once daily for 12 days measured at 24 hrs post last dose by hematoxylin and eosin staining based microscopic method; type: functional, organism-based
Outline: (§3)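 H22 cells given 0.2 mL of 1 × 10^6 cells per mL subcutaneously in the right axilla. Treatment began on day 3, […]. Dosing was intragastric in saline, once daily for 12 days, n = 10 per group. Mice were killed 24 h after the last dose. Tumors were fixed in buffered neutral 10% formalin, paraffin-embedded, cut at 4 μm, HE-stained and examined by light microscopy at 400×.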

[11] = system: H22; assay: Antitumor activity against mouse H22 cells implanted in Kunming mouse assessed as tumor growth inhibition at 200 mg/kg, ig once daily for 12 days measured at 24 hrs post last dose relative to control; type: functional; settings: H22, po, read-out: TGI
Outline: (§4)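 Sc H22 implant (0.2 mL, 1 × 10^6 cells per mL, right axilla). Intragastric dosing started 3 days later, once daily for 12 days in 0.2 mL; saline control; 10 mice per group. Tumors were excised and weighed 24 h after the last dose. Inhibition rate = (1 – mean treated tumor weight/mean model tumor weight) × 100%. Caliper volume taken every 2 days as A × B2/2.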

[12] = system: Mus musculus; assay: Immunosuppressive effect in Kunming mouse implanted with mouse H22 cells assessed as thymus index at 50 mg/kg, ig once daily for 12 days measured at 24 hrs post last dose (reference value: 0.13 +/- 0.06%); type: ADME, organism-based; settings: in vivo, po
[13] = system: Mus musculus; assay: Renal toxicity in Kunming mouse implanted with mouse H22 cells assessed as increase in serum UA level at 50 to 200 mg/kg, ig once daily for 12 days measured at 24 hrs post last dose; type: organism-based; settings: in vivo, po; outline: as §2
[14] = system: H22; assay: Antitumor activity against mouse H22 cells implanted in Kunming mouse assessed as necrotic and apoptotic region at 50 to 200 mg/kg, ig once daily for 12 days measured at 24 hrs post last dose by hematoxylin and eosin staining based microscopic method; type: functional, organism-based; outline: as §3
[15] = system: H22; assay: Antitumor activity against mouse H22 cells implanted in Kunming mouse assessed as tumor growth inhibition administered ig once daily for 12 days measured at 24 hrs post last dose; type: functional; outline: as §4
[16] = system: Mus musculus; assay: Hepatotoxicity in Kunming mouse implanted with mouse H22 cells assessed as increase in serum AST level at 50 to 200 mg/kg, ig once daily for 12 days measured at 24 hrs post last dose; type: toxicity, organism-based; settings: in vivo, po; outline: as §2
[17] = system: Mus musculus; assay: Immunostimulatory activity in Kunming mouse implanted with mouse H22 cells assessed as increase in serum IL-2 level at 200 mg/kg, ig once daily for 12 days measured at 24 hrs post last dose by ELISA; type: functional, organism-based; outline: as §1
[18] = system: Mus musculus; assay: Toxicity in Kunming mouse implanted with mouse H22 cells assessed as increase in body weight at 200 mg/kg, ig once daily for 12 days measured every 3 days during compound dosing; type: organism-based; settings: in vivo, po
Outline: (§5)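 H22 sc tumor-bearing mice were dosed intragastrically once daily for 12 days (0.2 mL, n = 10). Mice were weighed every three days and doses adjusted accordingly. Body weight gain = (final – initial body weight)/initial body weight.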

[19] = system: Mus musculus; assay: Immunostimulatory activity in Kunming mouse implanted with mouse H22 cells assessed as increase in serum IL-2 level at 50 mg/kg, ig once daily for 12 days measured at 24 hrs post last dose by ELISA; type: functional, organism-based; outline: as §1
[20] = system: Mus musculus; assay: Immunosuppressive effect in Kunming mouse implanted with mouse H22 cells assessed as thymus index at 200 mg/kg, ig once daily for 12 days measured at 24 hrs post last dose (reference value: 0.13 +/- 0.06%); type: ADME, organism-based; settings: in vivo, po
[21] = system: H22; assay: Antitumor activity against mouse H22 cells implanted in Kunming mouse assessed as tumor growth inhibition at 50 mg/kg, ig once daily for 12 days measured at 24 hrs post last dose relative to control; type: functional; settings: H22, po, read-out: TGI; outline: as §4
[22] = system: Mus musculus; assay: Hepatotoxicity in Kunming mouse implanted with mouse H22 cells assessed as increase in serum ALT level at 50 to 200 mg/kg, ig once daily for 12 days measured at 24 hrs post last dose; type: toxicity, organism-based; settings: in vivo, po; outline: as §2
[23] = system: H22; assay: Antitumor activity against mouse H22 cells implanted in Kunming mouse assessed as decrease in hepatoma cell density at 200 mg/kg, ig once daily for 12 days measured at 24 hrs post last dose by hematoxylin and eosin staining based microscopic method; type: functional, organism-based; outline: as §3
[24] = system: H22; assay: Antitumor activity against mouse H22 cells implanted in Kunming mouse assessed as decrease in nuclear to cytoplasmic ratio at 50 to 200 mg/kg, ig once daily for 12 days measured at 24 hrs post last dose by hematoxylin and eosin staining based microscopic method; type: functional, organism-based; outline: as §3
[25] = system: Mus musculus; assay: Renal toxicity in Kunming mouse implanted with mouse H22 cells assessed as increase in serum BUN level at 50 to 200 mg/kg, ig once daily for 12 days measured at 24 hrs post last dose; type: organism-based; settings: in vivo, po; outline: as §2
[26] = system: Mus musculus; assay: Immunostimulatory activity in Kunming mouse implanted with mouse H22 cells assessed as increase in serum IL-6 level at 200 mg/kg, ig once daily for 12 days measured at 24 hrs post last dose by ELISA; type: functional, organism-based; outline: as §1
[27] = system: Mus musculus; assay: Toxicity in Kunming mouse implanted with mouse H22 cells assessed as increase in body weight at 50 mg/kg, ig once daily for 12 days measured every 3 days during compound dosing; type: organism-based; settings: in vivo, po; outline: as §5
[28] = system: Mus musculus; assay: Immunostimulatory activity in Kunming mouse implanted with mouse H22 cells assessed as increase in serum TNFalpha level at 200 mg/kg, ig once daily for 12 days measured at 24 hrs post last dose by ELISA; type: functional, organism-based; outline: as §1
[29] = system: Mus musculus; assay: Decrease in leukocyte infiltration in Kunming mouse implanted with mouse H22 cells at 50 to 200 mg/kg, ig once daily for 12 days measured at 24 hrs post last dose by hematoxylin and eosin staining based microscopic method; type: functional, organism-based; outline: as §3

Q: Which Activity_index [1] does the source give for `COc1c(O)cc2cc(C(=O)O)n(C)c2c1C1=c2cc(C(=O)O)[nH]c2=C(Cc2cc(C(=O)O)[nH]c2C(=O)O)C(=O)C1=O` here?
A: The Activity_index was 0.48%.

Q: And the Activity [2]?
A: Its Activity is “Active”.

Q: What about the Activity_index [3] of the same compound?
A: Its Activity_index is 3.72%.

Q: And the Activity_index [4]?
A: The Activity_index was 0.48%.

Q: What about the Activity [5] of the same compound?
A: The Activity was “Non-Toxic”.

Q: What about the Activity [6] of the same compound?
A: Its Activity is “Active”.

Q: And the Activity [7]?
A: The Activity was “Active”.

Q: And the Activity [8]?
A: The Activity was “Active”.

Q: And the Activity_index [9]?
A: The Activity_index was 3.79%.

Q: What about the Activity [10] of the same compound?
A: Its Activity is “Active”.

Q: And the inhibition in vivo at 200 mg/kg [11]?
A: Its inhibition in vivo at 200 mg/kg is 35%.

Q: What about the Activity_index [12] of the same compound?
A: The Activity_index was 0.15%.

Q: And the Activity [13]?
A: The Activity was “Non-Toxic”.

Q: And the Activity [14]?
A: Its Activity is “Active”.

Q: And the TGI [15]?
A: Its TGI is “Dose-dependent effect”.

Q: And the Activity [16]?
A: The Activity was “Non-Toxic”.

Q: And the Activity [17]?
A: Its Activity is “Active”.

Q: And the Activity [18]?
A: The Activity was 7.56 g.

Q: And the Activity [19]?
A: Its Activity is “Active”.

Q: And the Activity_index [20]?
A: Its Activity_index is 0.16%.

Q: And the inhibition in vivo at 50 mg/kg [21]?
A: The inhibition in vivo at 50 mg/kg was 32.3%.

Q: What about the Activity [22] of the same compound?
A: The Activity was “Non-Toxic”.

Q: And the Activity [23]?
A: Its Activity is “Active”.

Q: What about the Activity [24] of the same compound?
A: Its Activity is “Active”.

Q: What about the Activity [25] of the same compound?
A: The Activity was “Non-Toxic”.

Q: What about the Activity [26] of the same compound?
A: The Activity was “Active”.

Q: What about the Activity [27] of the same compound?
A: The Activity was 8.2 g.

Q: And the Activity [28]?
A: The Activity was “Active”.

Q: And the Activity [29]?
A: The Activity was “Active”.

Source: ChEMBL document CHEMBL4257498, “Antitumor effects of melanin from Lachnum YM226 and its derivative in H22 tumor-bearing mice” (Medchemcomm, 2018)
